Test system: MS2 coat protein
Assay: apparent Kd, MS2 coat protein; higher = weaker binding; RNA-MaP array; FMN 200 µM where present
Summary of the method: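 Stalled E. coli RNA polymerase transcribed the designs on Illumina sequencing-chip clusters. SNAP-549-labelled MS2 coat protein was titrated from 0.7 or 1.5 nM, doubling to 3 µM, without and then with constant ligand, in 100 mM Tris-HCl pH 7.5, 80 mM KCl, 4 mM MgCl2, BSA, DTT, yeast tRNA and Tween-20. Per-cluster binding curves were fitted to green signal normalised to red-channel RNA signal and control-cluster median Fmax. The apparent Kd is the median of the filtered fits.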

[1] = designed as: OFF switch for flavin mononucleotide, no ligand
[2] = ligand present: flavin mononucleotide, designed as: OFF switch for flavin mononucleotide
[3] = designed as: ON switch for flavin mononucleotide, no ligand
[4] = ligand present: flavin mononucleotide, designed as: ON switch for flavin mononucleotide

| Sequence | apparent Kd [1] [nM] | apparent Kd [2] [nM] | apparent Kd [3] [nM] | apparent Kd [4] [nM] |
| --- | --- | --- | --- | --- |
| GAUGUUCUGGUCAGGAUAUGCAUCCGUCGGCCGGAGCAGAAGGGACAUGAGGAUCACCCAUGUGCGGGUACAAA | 38.7 | 38.3 |  |  |
| GUACUGUAGUGAGGAUAUACGAGUUCGAUAGAACGGCGAUCCAUAUAUACAUGAGGAUCACCCAUGUAGAAGGCACUUCAGUAC | 7.69 | 100 |  |  |
| CUCUUAGCAGGAUAUACAUUAUCCCAGUCAUGGUCGGCGACACAUGAGGAUCACCCAUGUAGAAGGGCUAUGAG | 23.4 | 52.8 |  |  |
| CCUUGAUAAUAUCUUCACAUGAGGAUCACCCAUGUCGCUCGACAGGAUAUAUUUGAUUUGUUUAAGUAGAAGGGUCGCAGAUUC |  |  | 123 | 111 |
| CUCCCAUGUGUAGGAUAUAGAAAACCGAAAUGGCUAGAAGGACACAUGAGGAUCACCCAUGUAACCUUAACUUAGUGUACCGGG | 53.3 | 124 |  |  |
| GGAAAUCAUGUAGGAUAUGCAUGGCGAAGCUACGCAGAAGGACAUGAGGAUCACCCAUGUUAUAGCGUCCGAGAAAGGAUGCAC | 38.8 | 162 |  |  |
| CAGCGAAAGUAGAAGGCAGUACUGAUACAGUACUGAGGAUAUACAUGAGGAUCACCCAUGUACUUCAGCUGGAAAUAAAUAAAA | 5.59 | 6.32 |  |  |
| UUUGCAUUCCGAGGAUAUUCAUUUAAUGACUUCACAUGAGGAUCACCCAUGUGGCGAUAGCGCCGGGAGAAGGCGGUUUGCUUU |  |  | 23.1 | 25.7 |
| GUAGCAUACGGAGGAUAUGUAGGAUCCACAUGAGGAUCACCCAUGUUAAGGACAGAAGGCCGUAUGCUACAAGAGCGAAAGCUC |  |  | 10.6 | 12.3 |
| AAGUGUCCUAAGGAUAUCGAAGCUAUCGGCUGCCGAGAAGGUAGGACAUGAGGAUCACCCAUGUACCGUGAGCC | 68.1 | 29.8 |  |  |
| GCCGAACAUGAGGAUCACCCAUGUCCGGGUAGUCAAGGAUAUGGGAAGGCAAUGCCGUGGCCAGAAGGUGGCUAUC |  |  | 99.3 | 21.3 |
| AAAACACGCGAGAAGGAGGCCUGAUCCUCCACAUGAGGAUCACCCAUGUGCCUAGGAUAUCGCAACCUUUCAGGUUACACCUGG | 70 | 10.2 |  |  |
| GUGAAGAUAUCAGGAUAUCUAUUUCCUACAUGAGGAUCACCCAUGUAGGUGAUCAGCCGAGUAAAGGAGAAGGGAUAUCUUUAC |  |  | 23.6 | 10.1 |
| GUCAGCUCGUGAGGAUAUACAACACUGCUUCGGUAGUGUAUUAAGAUCACAUGAGGAUCACCCAUGUAGAAGGCACGAGCUGAU | 15.1 | 268 |  |  |
| AGAAACUACGAGAAGGACAUGUGGUCAAAACGAAACAUGAGGAUCACCCAUGUAGGAUAUCGUAGUUUCAGGAUCGUGAGAUCA | 265 | 429 |  |  |
| AGAUGACGAUGUCAUCUUCGUCGGACAUGAGGAUCACCCAUGUAGGAUAUGCUACUCAAAGAGUAGCAGAAGGACAUGUGUCUU | 24.6 | 92.1 |  |  |
| AGCAAGCGAGGAUAUGCUCGGGUUGCUUGUCGAGAGGAUACACAUGAGGAUCACCCAUGUAGAAGGUGUAUAAA | 37.7 | 28.4 |  |  |
| CUUUUGUGAGGAUAUUAGUAGUAAAUAAAUUAAAUUACUACUGAGAAGGCACAUGAGGAUCACCCAUGUUCCUC | 31.3 | 243 |  |  |
| GGGCCACAUGAGGAUCACCCAUGUAAACCCGUGCUCAGGGCACAGGAUAUGGGUCGGGAUGAGACCCAGAAGGGUGGUCUGGCC |  |  | 33.4 | 18.2 |
| UGUUGUAUUACAGGAUAUCUAUUAUUUUUAUAUAGAGAAGGGUAUUCACAUGAGGAUCACCCAUGUAUAUACGAGGAAGUUGUG |  |  | 37.2 | 40.8 |
| AGUAAAGGCCUGAGGUGUCCGAACAUGAGGAUCACCCAUGUAGAGGAUAUAGGUGGAAGUGACUCCUAGAAGGCUACGUGUCAU | 6.18 | 8.18 |  |  |
| GUGUACAGAGGAUAUGCUGGAAUCUAGCGAAGCUAGGUUCCACAUGAGGAUCACCCAUGUAGAAGGCUGUACAC | 23.3 | 14.2 |  |  |
| AUAGAGAUAGCGAUAUGAUCGAGAGAUCAUGUCGCUAAGAUUAGAAGGACAUGAGGAUCACCCAUGUAGGAUAUGGGAGUAGAA |  |  | 127 | 49.8 |
| UGAUAACAUGUAGGAUAUCCAGCAUUGACCAUCGGAGAAGGACAUGAGGAUCACCCAUGUACCGAUACAAUGGGAUAACGCAAU | 15.4 | 18 |  |  |
| GCGGUACAUGAGGAUCACCCAUGUCAGGAUAUCCGCUGUUUGUUAAUAAACAGGCGGUGGAGAAGGGACUUCGC | 34.9 | 36.7 |  |  |
| ACAUCGUGAGACAUGAGGAUCACCCAUGUGUGAUAGUGGGCACAGGAUAUCCAAAUUUGGAAUUUGGAGAAGGGUGAUCGUUAA |  |  | 72.1 | 68.6 |
| AUGCUAUACGAAGGAUAUGGUUACAUGAGGAUCACCCAUGUAUUUUUUGUGAUCUUGUUUAAGUUCCAGAAGGUCGUAUAGCUA | 486 | 617 |  |  |
| UUACUCAUGUAAGGAUAUGCAGCCGAAACGGCUGCAGAAGGUACUAAAAUACAUGAGGAUCACCCAUGUCUUUUUAAUUUAGAU |  |  | 75.5 | 47.6 |

| Sequence | apparent Kd [1] [nM] | apparent Kd [2] [nM] | apparent Kd [3] [nM] | apparent Kd [4] [nM] |
| --- | --- | --- | --- | --- |
| GCUUGUGAAGGAUAUACUGGCGACAUGCGCUCAACACGCGCACAUGAGGAUCACCCAUGUAGAAGGUCAAACAU | 23.9 | 33 |  |  |
| AUCAGCUCGUCAGGAUAUACGUCACGGCGUCAGCAGUGUGGUAAGAUCACAUGAGGAUCACCCAUGUAGAAGGGACGAGCUGAU | 19.5 | 226 |  |  |
| AUACAAUUUCGAGGAUAUCGGUGAUAAAUAAUACGAGAAGGCGAUGAAAGAUAUAAUCCUAUUUACAUGAGGAUCACCCAUGUU |  |  | 34.8 | 31.1 |
| GCGCAAGCAUGAGGAUAUUUAUUAAAUAAUAAUAAAGAAGGCAUGUCAAAUGACAUGAGGAUCACCCAUGUUGGCAAAAUGCGC |  |  | 45.9 | 9.77 |
| AAGUAUAGAGGAUAUAGUGAGUACUACAUGAGGAUCACCCAUGUUCUUCAAAACGUAUUUCUAGAAGGCUGUUAAA | 45.3 | 86.7 |  |  |
| UCGGAAUUCAAGAAGGACAUGAGGAUCACCCAUGUAGGAUAUUGACCCGAAUUGUGGGUUUUGCUGAUGCACUUCCCGAGGACA |  |  | 147 | 11.6 |
| UCCUGAUCGAGAGGUAGGAGUGGUAGAAGGCGACCGGUGCCAGAUGACAUGAGGAUCACCCAUGUCGAGGAUAUACCACUGAAU | 7.04 | 12.1 |  |  |
| UCGCCUUAGUAAGGAUAUCACAUGAGGAUCACCCAUGUGGGCGUGACACGGUGAGAAGGUACGCGGCGAAGGUGCCAAGGCAUC | 387 | 44 |  |  |
| GUAGCAUACCAAGGAUAUUCAUAUAAUAAGUAAACAUGAGGAUCACCCAUGUAGCGAGAGCCUUGGGAGAAGGUGGAAUGCUAC |  |  | 58.7 | 46.7 |
| AGCUCAAAAGUGAGGAUAUCUAGGGUCAAAUGACCGGAGAAGGCACAUGAGGAUCACCCAUGUAACGCCAUGGA | 12.9 | 31.6 |  |  |
| GCGAUUUUGUAGAAGGUACGUGAUUAGACAAAGUAAGGAUAUACUGACAUGAGGAUCACCCAUGUAUUAAUAGUUAACAGUCGC |  |  | 25.4 | 14.9 |
| AAAUCAGUAGGAUAUACGAUUUUAUGCUAGAUAGAGGGACCACAUGAGGAUCACCCAUGUAGAAGGACUAGAUA | 20.2 | 21.4 |  |  |
| AAACACGGCGAACCGGCGUUCGUACAUGAGGAUCACCCAUGUCAGGAUAUCUCGAUCUUUGAAUGAGAGAAGGGACAGGAUCCU | 700 | 375 |  |  |
| CGUGUUCCACAGAAGGCAUGGGACACAUGAGGAUCACCCAUGUCACUGAUGAGGAUAUGUAAAAGGAGCGAGGUGCAAGAAUAG |  |  | 158 | 23.7 |
| UAAUAAAGUGUGAGGAUAUGCUGGUCCAUAGAUCAGCAGAAGGCACAUGAGGAUCACCCAUGUAAUAUAUAAAU | 28.4 | 145 |  |  |
| GGCUUGCAGCUAGGAUAUGGGCGAUCACAUGAGGAUCACCCAUGUCAACAUCAAAACAAGAUUAACCAGAAGGAGCCGCGGGUC |  |  | 21.3 | 705 |
| AACGAUCUAGGAUAUACAUGAGGAUCACCCAUGUAAGAGCCCGAACCGGGCUCCCUCUGUAGAAGGAGGUCAAA | 32.7 | 40.3 |  |  |
| AUUAUGACCGAGUUAUACUUCUAAACAUGAGGAUCACCCAUGUAGGAUAUCAGCACGAUAAGUGCUGAGAAGGACAUCUCGGUC | 13.7 | 14.6 |  |  |
| UAUUUUUAUGUAAGGAUAUGGGUUUGGUUGCGGGCUUAGAAGGUACAUGAGGAUCACCCAUGUAUUUUGUGCGU | 16.9 | 18.3 |  |  |
| CCCAUGUUAGGAUAUAUGGAAGGGCGCACGUGCACCCUAAGGUAGAAGGGACAUGAGGAUCACCCAUGUAAUAA | 152 | 228 |  |  |
| AUCAGCUCGUCAGGAUAUACGUCACUGCGUCAGCAGUGUGGUAAGAUCACAUGAGGAUCACCCAUGUAGAAGGGACGAGCCGAU | 13.2 | 306 |  |  |
| ACAUAGUUAGGAUAUGCUGCUCGUCACUUGCGUGAUGAGUAGCAGAAGGAACAUGAGGAUCACCCAUGUAAAGA | 29.9 | 29.5 |  |  |
| AGUGCGUAUGUGAGGAUAUGCUGGUCCUUGGAUCGGCAGAAGGCACAUGAGGAUCACCCAUGUGGUGUCGUACU | 381 | 20 |  |  |
| GUGUAGAUAUCAGGAUAUCUAUUUCCUACAUGAGGAUCACCCAUGUAGAUGAUCACCCAUGUAAAGGAGAAGGGAUGUCUAUAC |  |  | 163 | 138 |
| UUAUUAUAUGUAGGAUAUGCAUAUUACUAUUGUGCAGAAGGACAUGAGGAUCACCCAUGUAUAUUAUUAUUAUAUAUUAUAUAU | 15.8 | 15.7 |  |  |
| AAUUCACAUGAGGAUCACCCAUGUCAGGAUAUGGUUUCACUUUUUUCUUUUCUUGAUUCCAGAAGGGACAGCUA | 77.3 | 68.5 |  |  |
| GUAGAACAUGAGGAUCACCCAUGUGAUUACGAUGUAGGAUAUGGGCAUGAGAAGUCAUUUCUAGAAGGGCAGAUAA |  |  | 141 | 154 |
